pIC50: −log10 of the molar value.
Tests used:
MCF7 = assay: Growth inhibition of human MCF7 cells assessed as cell growth at 10 uM after 48 hrs by sulforhodamine B assay; type: functional; details: MCF7, 48 h, read-out: Activity
Outline: (§1)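 Single-dose NCI-60 screen: adherent cells in RPMI 1640 with 5% FBS were exposed to 10 µM for 48 h at 37 °C after a 24 h preincubation. They were fixed in situ with cold TCA (10% final), stained with 0.4% SRB in 1% acetic acid, solubilized in 10 mM Tris base, and read at 515 nm. Percent growth was taken relative to time-zero and control plates.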

RXF 393 = assay: Growth inhibition of human RXF393 cells assessed as cell growth at 10 uM after 48 hrs by sulforhodamine B assay; type: functional; details: RXF 393, 48 h, read-out: Activity; outline: as §1
SK-OV-3 = assay: Growth inhibition of human SKOV3 cells assessed as cell growth at 10 uM after 48 hrs by sulforhodamine B assay; type: functional; details: SK-OV-3, 48 h, read-out: Activity
Outline: (§2)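 Single-dose NCI-60 test at 10 µM. Cells were grown in RPMI 1640 with 5% FBS and 2 mM L-glutamine, preincubated 24 h, with T0 plates TCA-fixed. Exposure was 48 h at 37 °C, 5% CO2. Cells were fixed with cold TCA (final 10%, 4 °C, 60 min), stained with SRB and read at 515 nm. Percent growth was taken relative to T0 and untreated control; negative values denote cell kill.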

OVCAR-4 = assay: Growth inhibition of human OVCAR4 cells assessed as cell growth at 10 uM after 48 hrs by sulforhodamine B assay; type: functional; details: OVCAR-4, 48 h, read-out: Activity; outline: as §1
M14 = assay: Growth inhibition of human M14 cells assessed as cell growth at 10 uM after 48 hrs by sulforhodamine B assay; type: functional; details: M14, 48 h, read-out: Activity
Outline: (§3)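 NCI-60 single-dose screen at 10 µM: cells in RPMI 1640 with 5% FBS, preincubated 24 h, then exposed 48 h at 37 °C. TCA fixation (16% final for suspension cells), SRB staining, absorbance 515 nm. Percent growth relative to time-zero and untreated control plates; negative values indicate cell kill.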

Malme-3M = assay: Growth inhibition of human MALME-3M cells assessed as cell growth at 10 uM after 48 hrs by sulforhodamine B assay; type: functional; details: read-out: Activity; outline: as §1
SNB-75 = assay: Growth inhibition of human SNB75 cells assessed as cell growth at 10 uM after 48 hrs by sulforhodamine B assay; type: functional; details: SNB-75, 48 h, read-out: Activity; outline: as §2
HT-29 = assay: Growth inhibition of human HT-29 cells assessed as cell growth at 10 uM after 48 hrs by sulforhodamine B assay; type: functional; details: HT-29, 48 h, read-out: Activity; outline: as §3
A549 = assay: Growth inhibition of human A549/ATCC cells assessed as cell growth at 10 uM after 48 hrs by sulforhodamine B assay; type: functional; details: A549, 48 h, read-out: Activity; outline: as §3
SR [1] = assay: Growth inhibition of human SR cells assessed as cell growth at 10 uM after 48 hrs by sulforhodamine B assay; type: functional; details: read-out: Activity
Outline: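 Suspension line in RPMI 1640 with 5% FBS, single 10 µM dose for 48 h. Settled cells were fixed with TCA (final 16%), then SRB-stained and read at 515 nm. Percent growth was taken versus T0 and control; negative values denote cytotoxicity.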

RPMI-8226 = assay: Growth inhibition of human RPMI8226 cells assessed as cell growth at 10 uM after 48 hrs by sulforhodamine B assay; type: functional; details: RPMI-8226, 48 h, read-out: Activity
Outline: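 Single 10 µM dose applied to suspension cells in RPMI 1640 with 5% FBS and 2 mM L-glutamine for 48 h at 37 °C. Settled cells were fixed with 80% TCA (16% final), stained with SRB, and read at 515 nm. Percent growth was calculated against time-zero and untreated control optical densities.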

TK-10 = assay: Growth inhibition of human TK10 cells after 48 hrs by sulforhodamine B assay; type: functional; details: TK-10, 48 h
Outline: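 NCI-60 five-dose screen. Cells were grown in RPMI 1640 with 5% FBS and 2 mM L-glutamine, plated at 5000–40,000 cells/well and incubated 24 h before dosing, with T0 plates TCA-fixed. DMSO stocks were diluted to doses of […] and exposed 48 h at 37 °C, 5% CO2. Cells were fixed with cold TCA (final 10%, 60 min, 4 °C), stained with 0.4% SRB in 1% acetic acid for 10 min, solubilized in 10 mM trizma base and read at 515 nm. GI50 is where 100×(T−T0)/(C−T0)=50.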

786-0 = assay: Growth inhibition of human 786-0 cells after 48 hrs by sulforhodamine B assay; type: functional; details: 786-0, 48 h
Outline: (§4)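 NCI-60 screen: cells in RPMI 1640 with 5% FBS and 2 mM glutamine, 5000–40,000 cells/well, preincubated 24 h. Five concentrations (10-fold dilutions; 100 to 0.001 µM) applied for 48 h at 37 °C. TCA fixation, SRB stain, absorbance at 515 nm. Time-zero plates included; GI50 where 100×(T−T0)/(C−T0)=50.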

OVCAR-3 = assay: Growth inhibition of human OVCAR3 cells after 48 hrs by sulforhodamine B assay; type: functional; details: OVCAR-3, 48 h
Outline: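 NCI-60 panel cells grown in RPMI 1640 with 5% FBS and 2 mM L-glutamine, seeded at 5000–40,000 cells/well and preincubated 24 h. Five 10-fold dilutions (0.001–100 µM) from DMSO stocks were added for 48 h at 37 °C. Adherent cells were fixed with cold TCA (10% final) for 60 min at 4 °C, stained with 0.4% SRB, and read at 515 nm. GI50 was set where 100×(T−T0)/(C−T0)=50.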

LOX IMVI = assay: Growth inhibition of human LOXIMVI cells after 48 hrs by sulforhodamine B assay; type: functional; outline: as §4
HCT-15 = assay: Growth inhibition of human HCT15 cells after 48 hrs by sulforhodamine B assay; type: functional; details: HCT-15, 48 h; outline: as §4
COLO 205 = assay: Growth inhibition of human COLO205 cells after 48 hrs by sulforhodamine B assay; type: functional; details: COLO 205, 48 h; outline: as §4
[2] = Growth inhibition of human EKVX cells after 48 hrs by sulforhodamine B assay; type: functional; outline: as §4
SR [3] = assay: Growth inhibition of human SR cells after 48 hrs by sulforhodamine B assay; type: functional
Outline: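 Suspension leukemia line in RPMI 1640 with 5% FBS and 2 mM L-glutamine, NCI-60 five-dose format ([…]), 48 h at 37 °C. Settled cells were fixed with 80% TCA (final 16%), stained with SRB and read at 515 nm. GI50 is where 100×(T−T0)/(C−T0)=50, with T0 measured at dosing.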

[4] = Antiproliferative activity against mouse +SA cells by MTT assay; type: functional, cell-based; details: +SA cell
Outline: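 Mouse +SA mammary epithelial cells in serum-free DMEM/F12 with BSA, transferrin, insulin and EGF. Compounds from DMSO stock conjugated to BSA (overnight, 37 °C); 0–40 µM, final DMSO <0.1%. MTT 0.42 mg/mL for 4 h at 37 °C, isopropanol solubilization, OD 570 nm. Cell number from a standard curve; IC50 by non-linear regression.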

| SMILES | growth at 10 µM (MCF7) | growth at 10 µM (RXF 393) | growth at 10 µM (SK-OV-3) | growth at 10 µM (OVCAR-4) | growth at 10 µM (M14) | growth at 10 µM (Malme-3M) | growth at 10 µM (SNB-75) | growth at 10 µM (HT-29) | growth at 10 µM (A549) | growth at 10 µM (SR [1]) | growth at 10 µM (RPMI-8226) | GI50 (TK-10) | GI50 (786-0) | GI50 (OVCAR-3) | GI50 (LOX IMVI) | GI50 (HCT-15) | GI50 (COLO 205) | GI50 [2] | GI50 (SR [3]) | pIC50 [4] |
| --- | --- | --- | --- | --- | --- | --- | --- | --- | --- | --- | --- | --- | --- | --- | --- | --- | --- | --- | --- | --- |
| CC(C)=CCC/C(C)=C/CC/C(C)=C/CC[C@]1(C)CCc2c3c(cc(C)c2O1)OCN(CCCCCCCCO)C3 | -93.3% | -97.1% | -56.9% | -98.9% | -94.7% | -56.5% | -61.4% | -77.2% | -85.3% | -53.3% | -23.2% | 4640 nM | 2710 nM | 811 nM | 622 nM | 3000 nM | 886 nM | 2980 nM | 785 nM | 6.10 |
| CC(C)=CCC/C(C)=C/CC/C(C)=C/CC[C@]1(C)CCc2c3c(c(C)c(C)c2O1)OCN(CCCCCCO)C3 | -69.5% | 22.4% | 13.4% | 3.51% | 26% | 85.7% | 62.8% | 17.4% | 38.9% | -34.8% | 82.4% | 3010 nM | 2790 nM | 2820 nM | 2830 nM | 2690 nM | 2830 nM | 2660 nM | 2700 nM | 5.68 |
| CC(C)=CCC/C(C)=C/CC/C(C)=C/CC[C@]1(C)CCc2c3c(cc(C)c2O1)OCN(CCCO)C3 | -94.2% | -90.5% | 88.3% | -46.5% | 15.1% | 110% | 33.9% | -76.7% | -35.9% | -32.1% | 2.29% | 2060 nM | 1860 nM | 2110 nM | 1690 nM | 1970 nM | 1980 nM | 5110 nM | 1040 nM | 5.74 |
| CC(C)=CCC/C(C)=C/CC/C(C)=C/CC[C@]1(C)CCc2c3c(cc(C)c2O1)OCN(CCCCCCO)C3 | -90.4% | -95.6% | -37.2% | -95.5% | -90.8% | -50.2% | -1.37% | -25.8% | -34.7% | -38% | 35.4% | 2540 nM | 1740 nM | 702 nM | 636 nM | 1100 nM | 717 nM | 5310 nM | 670 nM | 5.89 |
| CC(C)=CCC/C(C)=C/CC/C(C)=C/CC[C@]1(C)CCc2c3c(cc(C)c2O1)OCN(CCCCO)C3 | -81.2% | -96.3% | 26.4% | -94.8% | -45.8% | 51.2% | 41.5% | 2.06% | -37.7% | -40.9% | 79.2% | 15400 nM | 15500 nM | 17200 nM | 11300 nM | 17700 nM | 3050 nM | 19600 nM | 7260 nM | 5.74 |
| CC(C)=CCC/C(C)=C/CC/C(C)=C/CC[C@]1(C)CCc2c3c(c(C)c(C)c2O1)OCN(CCCCCO)C3 | 24.3% |  | 101% | 93.1% | 107% | 106% | 70% | 55.1% | 80.3% | -44.4% | 1.02% | 5980 nM | 6470 nM | 6710 nM | 6070 nM | 6240 nM | 3390 nM | 6080 nM | 4000 nM | 5.77 |
| CC(C)=CCC/C(C)=C/CC/C(C)=C/CC[C@]1(C)CCc2c3c(cc(C)c2O1)OCN(C1CCN(Cc2ccccc2)CC1)C3 | -36% |  | 109% | 59% | 50.1% | 122% | 62.5% | 22.7% | 49.6% | -35% | 14.6% | 1710 nM | 1520 nM | 1390 nM | 337 nM | 4030 nM | 2000 nM | 1690 nM | 217 nM | 6.10 |
| CC(C)=CCC/C(C)=C/CC/C(C)=C/CC[C@]1(C)CCc2c3c(c(C)c(C)c2O1)OCN(CCCCO)C3 | 10.1% | 78.2% | 76.9% | 77.5% | 65.4% | 93.3% | 74.2% | 54.4% | 70% | -11.1% | 91.9% | > 10000 nM | > 10000 nM | 3850 nM | 2220 nM | 4800 nM | 2090 nM | > 10000 nM | 2470 nM | 5.66 |
| CC(C)=CCC/C(C)=C/CC/C(C)=C/CC[C@]1(C)CCc2c3c(c(C)c(C)c2O1)OCN(CCCCCCCCO)C3 | 4.37% | -10.7% | 52.9% | 57.9% | -24% | 71.7% | 74.3% | 31.1% | 20.2% | -37.8% | 71.2% | 3410 nM | 2720 nM | 2790 nM | 3290 nM | 3320 nM | 2780 nM | 3040 nM | 2650 nM | 5.85 |

Reference: ChEMBL document CHEMBL2380254, “Optimization of tocotrienols as antiproliferative and antimigratory leads” (Eur J Med Chem, 2013)
